# According to ChEMBL document CHEMBL2203259, “Antioxidant glucosylated caffeoylquinic acid derivatives in the invasive tropical soda apple, Solanum viarum” (J Nat Prod, 2012):
# Active and inactive are the calls of the source. The rule behind the calls is not given here.
# Columns and labels:
# Assay type in all cases: functional
# [1] = Antioxidant activity assessed as trolox equivalents of ABTS radical scavenging activity at 40 mins by TEAC assay
# Summary of the method: (§1)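 ABTS•+ scavenging run per an earlier published method. Standard curve built from six 1:2 serial dilutions of a 500 μg/mL stock solution. Activity expressed as Trolox equivalent antioxidant capacity (TEAC), read at 5 min intervals from 0 to 40 min after starting incubation with the radical. Seven technical replicates.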
# [2] = Antioxidant activity assessed as trolox equivalents of ABTS radical scavenging activity at 0 min by TEAC assay; summary of the method: as §1
# [3] = tested on: Radical scavenging activity; test: Antioxidant activity assessed as DPPH radical scavenging activity
# [4] = Antioxidant activity assessed as trolox equivalents of ABTS radical scavenging activity at 10 mins by TEAC assay; summary of the method: as §1
# [5] = Antioxidant activity assessed as trolox equivalents of ABTS radical scavenging activity at 25 mins by TEAC assay; summary of the method: as §1
# [6] = Antioxidant activity assessed as trolox equivalents of ABTS radical scavenging activity at 5 mins by TEAC assay; summary of the method: as §1
# [7] = Antioxidant activity assessed as trolox equivalents of ABTS radical scavenging activity at 30 mins by TEAC assay; summary of the method: as §1
# [8] = Antioxidant activity assessed as trolox equivalents of ABTS radical scavenging activity at 20 mins by TEAC assay; summary of the method: as §1
# [9] = Antioxidant activity assessed as trolox equivalents of ABTS radical scavenging activity at 15 mins by TEAC assay; summary of the method: as §1
# [10] = Antioxidant activity assessed as trolox equivalents of ABTS radical scavenging activity at 35 mins by TEAC assay; summary of the method: as §1
Structure (SMILES),Activity [1],Activity [2],Activity [3],Activity [4],Activity [5],Activity [6],Activity [7],Activity [8],Activity [9],Activity [10]
O=C(/C=C/c1ccc(O[C@@H]2O[C@H](COC(=O)[C@]3(O)C[C@@H](O)[C@@H](O)[C@H](OC(=O)/C=C/c4ccc(O)c(O)c4)C3)[C@@H](O)[C@H](O)[C@H]2O)c(O)c1)O[C@@H]1C[C@](O)(C(=O)O)C[C@@H](O)[C@H]1O,3.89,1.51,Active,3.01,3.73,2.71,3.71,3.64,3.18,3.81
O=C(O)CC(=O)O[C@@H]1C[C@@](O)(C(=O)O)C[C@@H](OC(=O)/C=C/c2ccc(O[C@@H]3O[C@H](COC(=O)[C@]4(O)C[C@@H](O)[C@@H](O)[C@H](OC(=O)/C=C/c5ccc(O)c(O)c5)C4)[C@@H](O)[C@H](O)[C@H]3O)c(O)c2)[C@@H]1O,2.56,-0.31,Active,1.85,2.49,1.61,2.42,2.26,2.1,2.5
O=C(/C=C/c1ccc(O)c(O)c1)O[C@@H]1C[C@](O)(C(=O)O)C[C@@H](O)[C@H]1O,2.56,-0.31,Active,1.85,2.49,1.61,2.42,2.26,2.1,2.5
